{
  "source": "ChEMBL document CHEMBL4422614",
  "about": "(Eur J Med Chem, 2019)",
  "key": {"Mus musculus [1]": {"test_system": "Mus musculus", "assay": "Cognition enhancement activity in amyloid beta (25 to 35 residues) induced C57BL/6J mouse model of Alzheimer's disease assessed as swimming time in effective region at 4 mg/kg/day, ig administered for 26 consecutive days by Morris water maze test (4.3 +/- 1.3 sec)", "assay_type": "functional", "in_short": "(§1)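 Mice were randomized into 7 groups. All except sham got an ICV injection of Aβ25-35 (3 nmol); sham got the same volume of saline ICV. Dosing was intragastric daily for 26 days, with 0.5% CMC-Na as vehicle for sham and model. Body weight, diarrhea and emesis-like behavior were monitored.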"}, "in vitro": {"assay": "in vitro", "conditions": "PAMPA"}, "[2]": {"assay": "Antioxidant activity assessed as trolox equivalent of AAPH-induced radical scavenging activity at 10 to 20 uM preincubated for 10 mins followed by AAPH addition measured every minute for 120 mins by ORAC fluorescein assay", "assay_type": "functional", "in_short": "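ORAC values are expressed as trolox equivalents, mean ± SD of three independent experiments.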"}, "Mus musculus [3]": {"test_system": "Mus musculus", "assay": "Cognition enhancement activity in amyloid beta (25 to 35 residues) induced C57BL/6J mouse model of Alzheimer's disease assessed as decrease in escape latancy at 4 mg/kg/day, ig administered for 26 consecutive days by Morris water maze test", "assay_type": "functional, organism-based", "in_short": "as §1"}, "Mus musculus [4]": {"test_system": "Mus musculus", "assay": "(§2) Neuroprotection in amyloid beta (25 to 35 residues) induced C57BL/6J mouse model of Alzheimer's disease assessed as reduction in ratio of apoptotic neuron in CA3 hippocampus region at 4 mg/kg/day, ig administered for 26 consecutive days by hematoxylin and eosin staining-based light microscopic analysis (reference value: 80.2 +/- 8.6%)", "assay_type": "ADME, organism-based", "design": "scale not given: the % may be the effect or the level left", "conditions": "in vivo, po", "in_short": "(§3)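 Hippocampal CA1, CA3 and DG neurons were stained with H&E after the Aβ25-35 ICV model and 26-day intragastric dosing. Denatured cell index = denatured cells/total cells, n = 5. Values are mean ± SD, two-way ANOVA versus model.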"}, "Mus musculus [5]": {"test_system": "Mus musculus", "assay": "Cognition enhancement activity in amyloid beta (25 to 35 residues) induced C57BL/6J mouse model of Alzheimer's disease assessed as increase in number of virtual platform crossing at 4 mg/kg/day, ig administered for 26 consecutive days by Morris water maze test", "assay_type": "functional, organism-based", "in_short": "as §1"}, "Mus musculus [6]": {"test_system": "Mus musculus", "assay": "Cognition enhancement activity in amyloid beta (25 to 35 residues) induced C57BL/6J mouse model of Alzheimer's disease assessed as swimming speed at 4 mg/kg/day, ig administered for 26 consecutive days by Morris water maze test (reference value: 15.6 +/- 2.4 cm/sec)", "assay_type": "functional", "in_short": "as §1"}, "Mus musculus [7]": {"test_system": "Mus musculus", "assay": "as §2, with “CA1” for “CA3”, “40.6” for “80.2”, “12.5%)” for “8.6%)”", "assay_type": "ADME, organism-based", "design": "scale not given: the % may be the effect or the level left", "conditions": "in vivo, po", "in_short": "as §3"}, "Mus musculus [8]": {"test_system": "Mus musculus", "assay": "as §2, with “DG” for “CA3”, “55.8” for “80.2”, “7.2%)” for “8.6%)”", "assay_type": "ADME, organism-based", "design": "scale not given: the % may be the effect or the level left", "conditions": "in vivo, po", "in_short": "as §3"}, "Mus musculus [9]": {"test_system": "Mus musculus", "assay": "Cognition enhancement activity in amyloid beta (25 to 35 residues) induced C57BL/6J mouse model of Alzheimer's disease assessed as swimming path length in virtual platform at 4 mg/kg/day, ig administered for 26 consecutive days by Morris water maze test (10.2 +/- 3.2 cm)", "assay_type": "functional", "in_short": "as §1"}},
  "note": "Activity calls are given as the source filed them. No cut-off for these calls is given here.",
  "data": [
    {"compound": "O=C(Nc1c(Cl)cncc1Cl)c1ccc(OC(F)F)c(OCC2CC2)c1", "note": "[ROFLUMILAST]", "values": [
      {"measurement": "Time", "setting": "Mus musculus [1]", "value": 5.4, "unit": "s"},
      {"measurement": "Papp at 10 h, 100 ug/ml", "setting": "in vitro", "value": 9.22, "unit": "×10⁻⁶ cm/s"},
      {"measurement": "Activity", "setting": "[2]", "value": 0.067, "unit": "equiv"},
      {"measurement": "Activity", "setting": "Mus musculus [3]", "value": "Active"},
      {"measurement": "Activity", "setting": "Mus musculus [4]", "value": 38.7, "unit": "%"},
      {"measurement": "Activity", "setting": "Mus musculus [5]", "value": "Active"},
      {"measurement": "Activity", "setting": "Mus musculus [6]", "value": 14.5, "unit": "cm/s"},
      {"measurement": "Activity", "setting": "Mus musculus [7]", "value": 16.5, "unit": "%"},
      {"measurement": "Activity", "setting": "Mus musculus [8]", "value": 25.1, "unit": "%"},
      {"measurement": "Activity", "setting": "Mus musculus [9]", "value": 16, "unit": "cm"}
    ]}
  ]
}
